According to ChEMBL document CHEMBL4033620, “Design, synthesis and biological evaluation of quinoline derivatives as HDAC class I inhibitors” (Eur J Med Chem, 2017):

Tests used:
[1] = target: Histone deacetylase (HDAC1 and HDAC2) (Homo sapiens, UniProt Q13547+Q92769); test: Inhibition of HDAC1/2 in human HeLa cell nuclear extract using COLOR DE LYS as substrate pretreated for 5 mins followed by substrate addition measured after 30 mins by UV-absorption method; format: cell-based
[2] = test system: K562; test: Induction of apoptosis in human K562 cells assessed as early apoptotic cells at 1 uM after 24 hrs by Annexin V-FITC/propidium iodide staining-based flow cytometry (reference value: 4.78%); format: functional
[3] = test system: K562; test: Induction of apoptosis in human K562 cells after 24 hrs by Annexin V-FITC/propidium iodide staining-based flow cytometric method; format: functional, cell-based
[4] = test system: PC-3; test: Antiproliferative activity against human PC3 cells after 48 hrs by MTT assay; format: functional, cell-based; settings: PC-3, 48 h
In short: (§1)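 Cells grown in RPMI1640 with 10% FBS at 37°C, 5% CO2. Seeded at 4000–5000 cells/well for 8 h, then exposed to a range of compound concentrations for 48 h. 0.5% MTT solution added for 4 h, formazan dissolved in DMSO, absorbance read at 570 nm. IC50 derived from inhibition ratios, given as mean ± standard deviation of two or three separate determinations.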

[5] = test system: HeLa; test: Antiproliferative activity against human HeLa cells after 48 hrs by MTT assay; format: functional, cell-based; in short: as §1
[6] = test system: K562; test: Induction of apoptosis in human K562 cells assessed as late apoptotic cells at 2 uM after 24 hrs by Annexin V-FITC/propidium iodide staining-based flow cytometry (reference value: 2.83%); format: functional
[7] = target: T1, Histone deacetylase 8 (Homo sapiens, UniProt Q9BY41); test: Inhibition of HDAC8 (unknown origin) using substrate after 30 mins by fluorometric analysis
T1 sequence (Q9BY41 whole entry): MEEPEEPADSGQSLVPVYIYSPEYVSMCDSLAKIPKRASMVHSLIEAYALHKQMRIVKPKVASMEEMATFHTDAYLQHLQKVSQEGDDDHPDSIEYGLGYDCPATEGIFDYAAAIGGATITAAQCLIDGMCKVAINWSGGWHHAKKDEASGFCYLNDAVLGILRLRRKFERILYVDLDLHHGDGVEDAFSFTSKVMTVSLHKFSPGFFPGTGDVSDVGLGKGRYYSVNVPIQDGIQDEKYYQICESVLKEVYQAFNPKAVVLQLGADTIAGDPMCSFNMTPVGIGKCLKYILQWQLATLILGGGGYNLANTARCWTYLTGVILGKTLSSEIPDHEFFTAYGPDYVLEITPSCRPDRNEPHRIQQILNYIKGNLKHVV

[8] = target: T2, Protein deacetylase HDAC6 (Homo sapiens, UniProt Q9UBN7); test: Inhibition of HDAC6 (unknown origin) using substrate after 30 mins by fluorometric analysis
T2 sequence (Q9UBN7 whole entry): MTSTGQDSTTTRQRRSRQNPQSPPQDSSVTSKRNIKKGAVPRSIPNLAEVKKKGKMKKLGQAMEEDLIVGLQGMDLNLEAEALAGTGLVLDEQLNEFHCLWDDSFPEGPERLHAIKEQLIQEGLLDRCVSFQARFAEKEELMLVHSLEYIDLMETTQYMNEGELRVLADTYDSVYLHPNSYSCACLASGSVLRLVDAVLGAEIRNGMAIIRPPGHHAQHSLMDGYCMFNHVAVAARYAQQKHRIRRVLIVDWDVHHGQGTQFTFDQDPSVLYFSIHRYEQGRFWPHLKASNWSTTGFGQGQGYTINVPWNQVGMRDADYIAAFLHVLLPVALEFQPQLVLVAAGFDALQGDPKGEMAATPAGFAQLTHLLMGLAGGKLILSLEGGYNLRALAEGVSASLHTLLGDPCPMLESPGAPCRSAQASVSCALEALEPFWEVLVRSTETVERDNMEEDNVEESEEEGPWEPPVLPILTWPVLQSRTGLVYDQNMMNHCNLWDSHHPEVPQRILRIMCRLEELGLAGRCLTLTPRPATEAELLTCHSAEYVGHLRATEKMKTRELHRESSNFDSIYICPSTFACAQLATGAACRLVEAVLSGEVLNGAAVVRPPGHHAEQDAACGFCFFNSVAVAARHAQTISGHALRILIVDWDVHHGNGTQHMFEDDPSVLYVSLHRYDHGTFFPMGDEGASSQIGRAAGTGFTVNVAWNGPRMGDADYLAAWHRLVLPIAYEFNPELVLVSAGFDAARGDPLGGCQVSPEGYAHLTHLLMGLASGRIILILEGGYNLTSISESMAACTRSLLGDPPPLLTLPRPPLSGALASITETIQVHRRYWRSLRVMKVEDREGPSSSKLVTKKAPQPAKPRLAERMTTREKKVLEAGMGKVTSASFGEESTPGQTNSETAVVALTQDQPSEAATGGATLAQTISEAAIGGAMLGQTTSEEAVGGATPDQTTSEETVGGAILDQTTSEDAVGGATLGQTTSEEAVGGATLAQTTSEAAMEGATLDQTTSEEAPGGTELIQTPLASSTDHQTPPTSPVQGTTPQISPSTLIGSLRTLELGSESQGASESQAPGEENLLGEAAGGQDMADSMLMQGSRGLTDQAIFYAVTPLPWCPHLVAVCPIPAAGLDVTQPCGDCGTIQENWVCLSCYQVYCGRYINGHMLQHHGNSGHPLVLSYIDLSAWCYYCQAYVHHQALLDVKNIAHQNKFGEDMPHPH

[9] = Inhibition of Class 1 histone deacetylase in human K562 cells using Boc-Lys (acetyl)-AMC as substrate preincubated with compound for 3 hrs followed by substrate addition measured after 3 hrs by fluorometric analysis; format: cell-based
[10] = test system: K562; test: Potency index, ratio of vorinostat IC50 to compound IC50 for human K562 cells; format: functional
In short: (§2)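 Cells were grown in RPMI1640 with 10% FBS at 37°C and 5% CO2, seeded at 4000–5000 cells/well for 8 h, then exposed to a compound concentration series for 48 h. MTT (0.5%) was added for 4 h and formazan dissolved in DMSO. A570 was read and IC50 derived from inhibition ratios.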

[11] = Inhibition of Class 2a histone deacetylase in human K562 cells using Boc-Lys-(epsilon-trifluoromethylacetyl)-AMC as substrate preincubated with compound for 3 hrs followed by substrate addition measured after 3 hrs by fluorometric analysis; format: cell-based
[12] = test system: K562; test: Induction of apoptosis in human K562 cells assessed as late apoptotic cells at 1 uM after 24 hrs by Annexin V-FITC/propidium iodide staining-based flow cytometry (reference value: 2.83%); format: functional
[13] = test system: K562; test: Antiproliferative activity against human K562 cells after 48 hrs by MTT assay; format: functional, cell-based; settings: K562, 48 h
[14] = test system: K562; test: Induction of apoptosis in human K562 cells assessed as viable cells at 2 uM after 24 hrs by Annexin V-FITC/propidium iodide staining-based flow cytometry (reference value: 92.4%); format: functional; settings: Homo sapiens, K562, 24 h; read-out: Activity
[15] = test system: K562; test: Induction of apoptosis in human K562 cells assessed as necrotic cells at 1 uM after 24 hrs by Annexin V-FITC/propidium iodide staining-based flow cytometry (reference value: 0.035%); format: functional
[16] = test system: K562; test: Induction of apoptosis in human K562 cells assessed as viable cells at 1 uM after 24 hrs by Annexin V-FITC/propidium iodide staining-based flow cytometry (reference value: 92.4%); format: functional; settings: Homo sapiens, K562, 24 h; read-out: Activity
[17] = test system: PC-3; test: Potency index, ratio of vorinostat IC50 to compound IC50 for human PC3 cells; format: functional; in short: as §2
[18] = target: Histone deacetylase 1 (Homo sapiens, UniProt Q13547); test: Inhibition of HDAC1 (unknown origin) using substrate after 30 mins by fluorometric analysis
Chain of Histone deacetylase 1 (Q13547 whole entry): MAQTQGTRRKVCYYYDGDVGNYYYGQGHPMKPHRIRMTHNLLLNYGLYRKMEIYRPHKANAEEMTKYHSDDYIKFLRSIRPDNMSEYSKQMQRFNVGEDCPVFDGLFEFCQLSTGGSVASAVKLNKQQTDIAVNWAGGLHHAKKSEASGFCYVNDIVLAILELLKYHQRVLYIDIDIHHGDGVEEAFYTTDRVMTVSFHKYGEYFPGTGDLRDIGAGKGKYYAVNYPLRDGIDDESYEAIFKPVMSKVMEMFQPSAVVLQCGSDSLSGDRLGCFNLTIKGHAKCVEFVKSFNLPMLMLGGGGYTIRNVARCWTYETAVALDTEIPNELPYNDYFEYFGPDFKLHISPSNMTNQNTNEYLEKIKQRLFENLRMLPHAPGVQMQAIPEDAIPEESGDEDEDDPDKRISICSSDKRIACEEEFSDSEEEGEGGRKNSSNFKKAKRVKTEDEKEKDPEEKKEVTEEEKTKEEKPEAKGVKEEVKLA

[19] = test system: HEL; test: Antiproliferative activity against human HEL cells after 48 hrs by MTT assay; format: functional, cell-based
[20] = test system: K562; test: Induction of apoptosis in human K562 cells assessed as necrotic cells at 2 uM after 24 hrs by Annexin V-FITC/propidium iodide staining-based flow cytometry (reference value: 0.035%); format: functional
[21] = test system: K562; test: Induction of apoptosis in human K562 cells assessed as early apoptotic cells at 2 uM after 24 hrs by Annexin V-FITC/propidium iodide staining-based flow cytometry (reference value: 4.78%); format: functional
[22] = test system: MOLT-4; test: Antiproliferative activity against human MOLT4 cells after 48 hrs by MTT assay; format: functional, cell-based; settings: MOLT-4, 48 h

O=C(/C=C/c1ccc(CC(=O)N(Cc2ccc3ccccc3n2)c2ccccc2)cc1)NO
IC50 [1]: 0.72 µM

COc1ccc(N(Cc2ccc3ccccc3n2)C(=O)c2ccc(/C=C/C(=O)NO)cc2)cc1
IC50 [1]: 0.744 µM

O=C(NO)c1ccc(CN(Cc2ccccc2)Cc2ccc3ccccc3n2)cc1
IC50 [1]: 0.836 µM

O=C(/C=C/c1ccc(CNCc2ccc3cccc(Cl)c3n2)cc1)NO
Activity [2]: 38.2% | Activity [3]: Dose-dependent effect | IC50 [1]: 0.275 µM | IC50 [4]: 2.92 µM | IC50 [5]: 1.82 µM | Activity [6]: 2.96% | IC50 [7]: 0.911 µM | IC50 [8]: 0.0365 µM | IC50 [9]: 0.064 µM | Ratio IC50 [10]: 3 - 5 | IC50 [11]: 4.21 µM | Activity [12]: 3.75% | IC50 [13]: 0.36 µM | viability at 2 µM [14]: 40.7% | Activity [15]: 0.145% | viability at 1 µM [16]: 57.9% | Ratio IC50 [17]: 3 - 5 | IC50 [18]: 0.095 µM | IC50 [19]: 0.11 µM | Activity [20]: 0.174% | Activity [21]: 56.2% | IC50 [22]: 0.16 µM

COc1ccc2nc(CN(C(=O)Cc3ccc(/C=C/C(=O)NO)cc3)c3ccccc3)ccc2c1
IC50 [1]: 0.56 µM

COc1ccc2nc(CN(Cc3ccccc3)Cc3ccc(/C=C/C(=O)NO)cc3)ccc2c1
IC50 [1]: > 1 µM

COc1ccc2nc(CNCc3ccc(C(=O)NO)cc3)ccc2c1
IC50 [1]: > 1 µM

O=C(/C=C/c1ccc(CC(=O)N(Cc2ccc3cc(Br)ccc3n2)c2ccccc2)cc1)NO
IC50 [1]: > 1 µM

CCCCCCN(Cc1ccc(/C=C/C(=O)NO)cc1)Cc1ccc2cc(Br)ccc2n1
IC50 [1]: > 1 µM

O=C(NO)c1ccc(CNCc2ccc3cc(Br)ccc3n2)cc1
IC50 [1]: > 1 µM

CCCCCCN(Cc1cccc(/C=C/C(=O)NO)c1)Cc1ccc2cc(Br)ccc2n1
IC50 [1]: > 1 µM

COc1cccc2ccc(CNCc3ccc(/C=C/C(=O)NO)cc3)nc12
IC50 [1]: 0.206 µM | IC50 [4]: 4.6 µM | IC50 [5]: 3.33 µM | IC50 [13]: 0.75 µM | IC50 [19]: 0.22 µM | IC50 [22]: 0.19 µM

O=C(/C=C/c1cccc(CN(Cc2ccccc2)Cc2ccc3cc(Br)ccc3n2)c1)NO
IC50 [1]: > 1 µM

O=C(/C=C/c1ccc(C(=O)N(Cc2ccc3ccccc3n2)c2ccc(Br)cc2)cc1)NO
IC50 [1]: > 1 µM
